Source: PubChem (The Scripps Research Institute Molecular Screening Center)
Compounds with a hit are over-represented: about 2.9% of the library has one in this group of screens.
5-HT1A blocker: human 5-HT1a receptor antagonists, primary screen, cell-based, CHO, Ga15 NFAT-bla reporter. inhibition, % at 10 µM. 5-hydroxytryptamine receptor 1A (Homo sapiens), P08908. CHO 5-HT1a Ga15 NFAT-bla reporter, antagonist mode. AID 612, 2007. actives 0.68% (n = 62,000);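 active = inhibition above the mean of all tested compounds plus 3 SD, cut at about 43% in these data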;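 also: receptor stimulated by 5-CT agonist at 100 nM near EC80; beta-lactamase reporter measured by ratiometric fluorescence of a cleavable substrate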
S1P3 agonist: human S1P3 receptor agonists, primary screen, cell-based, primary and confirmation, NFAT-BLA reporter; S1P3 NFAT-BLA reporter cells, agonism, FRET ratio; relative to 1 µM S1P, basal subtracted; activation, % at 4.5 µM; actives 0.1% (n = 60,000);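 active = activation above the screen-wide mean plus 3 SD, cut at about 4.5% in these data, passing the limit was not always enough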
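Assay system: stable CHO line with human S1P3, Gα16, NFAT-BLA reporter; Detection: FRET β-lactamase substrate fluorescence, excitation 405 nm, 460/535 nm emission ratio, background-subtracted; Read-out: percent activation versus median 1 µM S1P response, basal-subtracted, per plate; Incubation: cells plated overnight, compound 4 h 37 °C, substrate 2 h RT.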
HTR1A agonist: human 5-HT1a receptor agonists, primary screen, cell-based, CHO, Ga15 NFAT-bla reporter. CHO 5-HT1a Ga15 NFAT-bla reporter, FRET ratio; 0% basal, 100% maximal reference agonist. activation, % at 10 µM. actives 0.56% (n = 65,000);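 active = activation above the screen-wide mean activation plus 3 SD, cut at about 19% in these data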;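 also: 0% = DMSO wells and 100% = 5-CT at EC100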
5HT1E antag: 5-HT1E receptor antagonists, primary screen, cell-based, HTS | 5-hydroxytryptamine receptor 1E (Homo sapiens), P28566 | CHO 5-HT1E Ga15 NFAT-bla reporter, FRET, antagonist | inhibition, % at 6 µM | actives 0.99% (n = 65,000) | AID 571, 2007;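 active = inhibition above a set limit, the mean inhibition across every tested compound plus 3 SD, cut at about 29% in these data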;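 also: signal is the 460 over 535 nm emission ratio of beta-lactamase substrate; 0% = agonist plus DMSO wells and 100% = wells without agonist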
Target sequence (P28566 whole entry, looked up): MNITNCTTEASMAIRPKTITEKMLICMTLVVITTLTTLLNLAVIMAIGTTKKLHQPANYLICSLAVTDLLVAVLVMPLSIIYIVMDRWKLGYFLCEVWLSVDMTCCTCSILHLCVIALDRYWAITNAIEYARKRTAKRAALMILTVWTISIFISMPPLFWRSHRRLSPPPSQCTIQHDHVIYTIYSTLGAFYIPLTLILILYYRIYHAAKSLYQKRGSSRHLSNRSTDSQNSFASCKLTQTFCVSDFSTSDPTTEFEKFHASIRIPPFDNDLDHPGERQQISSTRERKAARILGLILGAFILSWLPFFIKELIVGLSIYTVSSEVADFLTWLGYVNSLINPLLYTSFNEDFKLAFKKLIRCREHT
S1P1 ag pot: S1P1 agonists and agonism potentiators, primary screen, cell-based, primary and confirmation screens, CRE-bla reporter; actives 0.57% (n = 56,000); Sphingosine 1-phosphate receptor 1 (Homo sapiens), P21453; activation, % at 9.5 µM; S1P1 CRE-bla cells, forskolin, beta-lactamase FRET, potentiator mode; S1P1 agonist co-added at EC20, 2 nM; 100% = saturating reference agonist, 0% = basal; AID 449, 2006;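 active = activation above a cutoff set at the mean activation of all tested compounds plus 3 SD, cut at about 54% in these data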;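 also: forskolin at 4 µM as EC80 and the EC20 agonist is SEW2871; 100% = SEW2871 at its EC100 plus forskolin at EC80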
5HT1E ag: 5-HT1E receptor agonists, primary screen, cell-based, HTS; activation, % at 6 µM; 5-hydroxytryptamine receptor 1E (Homo sapiens), P28566; CHO 5-HT1E Ga15 NFAT-bla reporter, FRET; 0% DMSO wells, 100% control agonist wells; actives 0.69% (n = 65,000);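 active = activation above a set limit, the screen-wide mean activation plus 3 SD, cut at about 8.5% in these data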;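 also: 100% = positive control agonist at 1 µM giving full maximal response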
Starred values were filed as active, the others as inactive.

For CC1Cc2cc(-c3csc(NC(=O)Cc4cccs4)n3)ccc2N1S(C)(=O)=O (stereo unspecified) the results were 5-HT1A blocker -8.5, S1P3 agonist -1.3, HTR1A agonist -0.9, 5HT1E antag 7.3, S1P1 ag pot 56.9* and 5HT1E ag -0.5.
For CCOC(=O)c1sc(Nc2nc3c(OC)cccc3s2)nc1C the results were 5-HT1A blocker -19.6, S1P3 agonist 0.2, HTR1A agonist 27.9*, 5HT1E antag -5.7, S1P1 ag pot -163.8 and 5HT1E ag 13.4*.
For CCCCOC(=O)C1CCCC(C(=O)OCCCC)N1 (stereo unspecified) the results were 5-HT1A blocker 10.0, S1P3 agonist 0.2, HTR1A agonist 0.9, 5HT1E antag -1.7, S1P1 ag pot -11.5 and 5HT1E ag -0.3.
COc1cc2c(cc1NC(=O)CCCN1C(=O)CCC1=O)oc1ccccc12 was read as 5-HT1A blocker -8.0, S1P3 agonist -1.0, HTR1A agonist 11.4, 5HT1E antag -2.0, S1P1 ag pot -5.6 and 5HT1E ag 0.4.
`N#CCCS(=O)(=O)c1nnnn1-c1ccccc1` gave 5-HT1A blocker 86.7*, S1P3 agonist -1.0, HTR1A agonist 0.5, 5HT1E antag 79.4*, S1P1 ag pot 70.0* and 5HT1E ag -1.4.
`Cc1ncc(CO)c2cc(C(N)=O)c(=Nc3ccccc3)oc12` gave 5-HT1A blocker 2.4, S1P3 agonist -1.2, HTR1A agonist -0.6, 5HT1E antag -2.4, S1P1 ag pot -12.1 and 5HT1E ag -0.4.
`Cc1nnc(SCC(=O)N2CCN(Cc3ccccc3)CC2)s1` gave 5-HT1A blocker -5.2, S1P3 agonist -0.2, HTR1A agonist 0.2, 5HT1E antag -7.5 and 5HT1E ag -0.1.
For COCCn1c(COc2cccc(OC)c2)nnc1SCC(=O)N1CCOCC1 the results were 5-HT1A blocker 3.6, S1P3 agonist 0.0, HTR1A agonist 1.2, 5HT1E antag 0.8, S1P1 ag pot 1.9 and 5HT1E ag 18.8*.
Screening CC1CCN(C(c2ccc(N(C)C)cc2)c2nnnn2Cc2ccccc2)CC1 (stereo unspecified) returned 5-HT1A blocker 15.2, S1P3 agonist -0.9, HTR1A agonist -0.7, 5HT1E antag 5.2, S1P1 ag pot 4.5 and 5HT1E ag -1.1.
Screening COc1ccc(-n2c(NC(=O)c3ccco3)c(C#N)c3nc4ccccc4nc32)cc1 returned 5-HT1A blocker 6.9, S1P3 agonist 3.5, HTR1A agonist 22.1*, 5HT1E antag 11.4, S1P1 ag pot -31.0 and 5HT1E ag 6.4.
OC(CNCCc1ccc(Cl)cc1)COCc1ccco1 (stereo unspecified) was read as 5-HT1A blocker 4.4, S1P3 agonist 0.0, HTR1A agonist 0.0, 5HT1E antag 3.8, S1P1 ag pot 3.1 and 5HT1E ag 9.5*.
`O=C(O)CCCC(=O)Nc1nc(-c2ccccc2)cs1` gave 5-HT1A blocker 6.5, S1P3 agonist 0.0, HTR1A agonist -3.8, 5HT1E antag -12.4, S1P1 ag pot -23.0 and 5HT1E ag 25.9*.
Screening COC(=O)c1ccc(Cl)c(NC(=O)CN(c2ccc3c(c2)OCO3)S(C)(=O)=O)c1 returned 5-HT1A blocker 1.4, S1P3 agonist 0.2, HTR1A agonist -2.3, 5HT1E antag -6.2 and 5HT1E ag 0.0.
For CCOc1ccc(NC(=O)CCN2CCN(S(=O)(=O)c3cc(Cl)ccc3OC)CC2)cc1 the results were 5-HT1A blocker -9.8, S1P3 agonist 0.3, HTR1A agonist -1.4, 5HT1E antag 9.3, S1P1 ag pot -5.7 and 5HT1E ag -1.4.
`Cc1cnn(-c2nc(-c3cccs3)cc(C(F)(F)F)n2)c1` gave 5-HT1A blocker 16.8, S1P3 agonist -1.2, HTR1A agonist -3.9, 5HT1E antag 28.7*, S1P1 ag pot -9.6 and 5HT1E ag -1.1.
`Cc1cc(C)n(-c2nc(NCCO)c3c4c(sc3n2)CCCC4)n1` gave 5-HT1A blocker -19.3, S1P3 agonist 27.9*, HTR1A agonist 44.8*, 5HT1E antag -12.4, S1P1 ag pot -68.5 and 5HT1E ag 0.3.
FC(F)(F)c1cc(-c2cccs2)nc(N2CCOCC2)n1 was read as 5-HT1A blocker 12.6, S1P3 agonist -1.0, HTR1A agonist 0.0, 5HT1E antag 11.1, S1P1 ag pot -3.3 and 5HT1E ag -0.7.
O=c1[nH]nc(Sc2ncnc3sccc23)n1CCc1ccccc1 was read as 5-HT1A blocker 32.7, S1P3 agonist -0.9, HTR1A agonist 21.9*, 5HT1E antag 27.3, S1P1 ag pot 56.6 and 5HT1E ag -0.9.
For CCOC(=O)c1sc2nc(NC(=O)C3CC3)sc2c1C the results were 5-HT1A blocker -13.4, S1P3 agonist 0.7, HTR1A agonist 0.8, 5HT1E antag 1.9, S1P1 ag pot -13.4 and 5HT1E ag -0.1.
For CCOC(=O)C1=C(C)NC(=O)NC1c1ccc2c(c1)OCO2 (stereo unspecified) the results were S1P3 agonist 0.2, HTR1A agonist -0.3, 5HT1E antag -0.4, S1P1 ag pot -7.2 and 5HT1E ag -0.3.
`O=C(NC1CCCCC1)C(c1ccccc1F)N(Cc1ccco1)C(=O)Cn1nnc2ccccc21` (stereo unspecified) gave 5-HT1A blocker 54.7*, S1P3 agonist -1.1, HTR1A agonist 1.4, 5HT1E antag 10.6, S1P1 ag pot -3.0 and 5HT1E ag -1.0.
For CCOc1ccc(C2C(C#N)=C(N)Oc3cc(C)n(CCN(C)C)c(=O)c32)cc1OCC (stereo unspecified) the results were 5-HT1A blocker 7.3, S1P3 agonist 0.3, HTR1A agonist -3.2, 5HT1E antag -8.4, S1P1 ag pot -1.2 and 5HT1E ag 0.3.
COc1cc(CN2CCN(c3ccccc3F)CC2)cc(OC)c1O was read as 5-HT1A blocker 4.0, S1P3 agonist 0.2, HTR1A agonist 0.9, 5HT1E antag 2.4 and 5HT1E ag 14.1*.
Screening c1ccc(Oc2ccc(-n3cnnn3)cc2)cc1 returned 5-HT1A blocker 9.1, S1P3 agonist -1.0, HTR1A agonist 0.4, 5HT1E antag 29.3*, S1P1 ag pot -2.6 and 5HT1E ag -2.6.
Screening Cc1nn(-c2ccccc2)c(OC(=O)c2cccs2)c1S(=O)(=O)c1ccccc1 returned 5-HT1A blocker -6.3, S1P3 agonist 1.3, HTR1A agonist 80.9*, 5HT1E antag 4.3, S1P1 ag pot 4.6 and 5HT1E ag -0.7.
